Reference: the EternaBench riboswitch data

Tested on: MS2 coat protein
Assay: apparent Kd, MS2 coat protein; higher = weaker binding; RNA-MaP array; FMN 200 µM where present
In short: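 The titrant was SNAP-549-labelled MS2 coat protein, run from 0.7 or 1.5 nM in doubling steps to 3 µM. It was applied to designs transcribed by stalled E. coli RNA polymerase on Illumina sequencing-chip clusters, without ligand first and then with constant ligand, in 100 mM Tris-HCl pH 7.5, 80 mM KCl, 4 mM MgCl2, BSA, DTT, yeast tRNA and Tween-20. The apparent Kd is the median of filtered per-cluster binding-curve fits, with green signal normalised to red-channel RNA signal and control-cluster median Fmax.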

[1] = designed as: OFF switch for flavin mononucleotide, no ligand
[2] = ligand present: flavin mononucleotide, designed as: OFF switch for flavin mononucleotide
[3] = designed as: ON switch for flavin mononucleotide, no ligand
[4] = ligand present: flavin mononucleotide, designed as: ON switch for flavin mononucleotide

Sequence | apparent Kd [1] | apparent Kd [2] | apparent Kd [3] | apparent Kd [4]
GGAAAACAUGAGGAUCACCCAUGUGAGGAUAUCGAUGUCCAAUUUAAAGUGCGGGACUCGAGAAGGCACUUGGA | 43 nM | 30.1 nM | – | –
AUUACCAGAGGAUAUGCGAGGGUGUACCUCCCACAGCGAACACAUGAGGAUCACCCAUGUAGAAGGCUGAACAU | 38.9 nM | 33 nM | – | –
GUCACUAGAGGAUAUACAAUGGUAUAUGAUCCUAGAGACAUACAUGAGGAUCACCCAUGUAGAAGGCUAGUAUU | 64.6 nM | 43.5 nM | – | –
AAAACAUGAGGAUCACCCAUGUAAUGAUCGGUUGAUGAAAGUGAGGAUAUACAAAAUUUUAUGGAGUAGAAGGCACUGGGUUCA | – | – | 31.4 nM | 31.9 nM
UGCUGGCGAGGAUAUGCUCGGGAUGCUAGUCGCGCGGUUGCACAUGAGGAUCACCCAUGUAGAAGGUGUCUGUG | 170 nM | 169 nM | – | –
UUGUUAUAUGUAGGAUAUGCAUAUUGUUAUUAUGCAGAAGGACAUGAGGAUCACCCAUGUAUAUUAUUAUUAUAUAUUAUAUAU | 32 nM | 64.7 nM | – | –
UGUCGGAGCAGAGGAUAUUACAUGAGGAUCACCCAUGUAUGAACCAAUAGCUGGAAACAGCAGUGUAAGAAGGCUGCUCCGACA | 12.5 nM | 143 nM | – | –
GCGUUACAUGAGGAUCACCCAUGUGAGGAUAUGGUUCGGUACUGUCCUGUCGCGUACUCCAGAAGGCACGUGUG | 47.6 nM | 104 nM | – | –
CGAUGAGGUGUGAGGAUAUCGUGUUCGAAAGAACGUGAGAAGGCACAUGAGGAUCACCCAUGUCAACCUUGUCG | 17.3 nM | 15.6 nM | – | –
GCGUUUGUAUCACAUGUAUUACAUGAGGAUCACCCAUGUUACUAGGAUAUGUAUUAGUAUUAUCAACAGAAGGAGUAAGAACGC | 17.5 nM | 18.3 nM | – | –
AGGAGACAUGAGGAUCACCCAUGUGCGAGGUGAAGAGGAUAUAGAAGAAGAAGAAAGAAACUAGAAGGCUUAAAAA | – | – | 220 nM | 244 nM
UUUUUAUUUGUAGGAUAUGGAGACAUGAGGAUCACCCAUGUAUGAUAAGCUAAAUUAUGAUGUGGCCAGAAGGAUAUUAUUUUU | – | – | 51.1 nM | 72.6 nM
GGUACUCAAAGAGUACUUGGUCGAACAUGAGGAUCACCCAUGUAGGAUAUGCAAAGCUAGAAGUAGCAGAAGGACAUGUGCAGC | 14.4 nM | 22.1 nM | – | –
AACAGUACAGGAUAUACAUGAGGAUCACCCAUGUGAGAUUUAAGUGGCGUACCACAAAGUAGAAGGGUACUGGA | 38 nM | 187 nM | – | –
AUAGCAACAUGAGGAUCACCCAUGUAGGAUAUCGCUAUUGUAAUCAUGAAACAUGAUUACAAUAGCGAGAAGGACAUAUGCUAU | 6.51 nM | 9.75 nM | – | –
UCCUUGGUACAGAAGGACCGAGCUCAGUAGCAGGUAGGAUAUGUACAUGAGGAUCACCCAUGUCAGCGGUAAUUACCAGUUUUC | 57.5 nM | 24.2 nM | – | –
CGAGUACAUGAGGAUCACCCAUGUUAUGAAUUGUCAGGAUAUGGGUAUUGGUGACAUGCGCCAGAAGGGACGUCUG | – | – | 232 nM | 124 nM
GUACAGUAGUGAGGAUAUACGAGAUCGAUAGAUCGGCGAUCCAAUAAUACAUGAGGAUCACCCAUGUAGAAGGCACUUCUGUAC | 7.69 nM | 113 nM | – | –
GACUUUCGGGCAGGAUAUGGGUGCCGUCAAGACAUGAGGAUCACCCAUGUCCCAUACACGAGCGCUCAGAAGGGCUCAUUGUAG | – | – | 67 nM | 32.9 nM

Sequence | apparent Kd [1] | apparent Kd [2] | apparent Kd [3] | apparent Kd [4]
CCGGAAUUGCAGGAUAUAGGAGUCGAUAGACACCUAGAAGGGCAGACAUGAGGAUCACCCAUGUGUCCUACCGG | 18.6 nM | 31.2 nM | – | –
GGGUACAUCGGAGGAUAUCAUGUAAAUACAUGAGGAUCACCCAUGUCGAUGAAGACAUCGGAGAUUGAGAAGGCCGAUGUACCG | – | – | 1070 nM | 76.3 nM
CUUUUGUGAGGAUAUCAGUAGUAAAUAAAUAAAAUUUCUACUGAGAAGGCACAUGAGGAUCACCCAUGUUCCUC | 38.5 nM | 220 nM | – | –
AAUUUGUGAAAAUUACAUGAGGAUCACCCAUGUUAGGGAAUGCAGGAUAUGUGGUUUAUUAUUUUACAGAAGGGCAAUAAUUUU | – | – | 95.9 nM | 53.6 nM
CUUCGUAUAGAGGAUAUAGGUUACUUCGGUAUCCUAGAAGGCUGUACAUGAGGAUCACCCAUGUACUUCAGAUC | 11.2 nM | 16.9 nM | – | –
UUAAGCAAGGAGAAGGCCCAGGUGGGCCAUCACAUGAGGAUCACCCAUGUGGGAGGAUAUCCGGGCCCACGCUUAUCCGCGGGC | 7.6 nM | 12.6 nM | – | –
CGAUAACAUAGUUAUCCGUAACGUACAUGAGGAUCACCCAUGUAGGAUAUGUUACUAAACUAGUAACAGAAGGACAUGAGUAUU | 54.9 nM | 315 nM | – | –
GUAAUUAAGAGAGGAUAUUGACAUGAGGAUCACCCAUGUAUUUGGGAGUGUUUACUGAAUUCUUACGAGAAGGCUUUUAAAUAC | 89.2 nM | 178 nM | – | –
ACUGGUCGAGGAUAUACGUGACGUGCUUCGGCACGAGGUCUACAUGAGGAUCACCCAUGUAGAAGGCGACCAGU | 17 nM | 53.9 nM | – | –
AAAAUACAUGAGGAUCACCCAUGUUAGGAUAUCCAAGGUCUGACCCUCAGGGUCAGAAGGAGAAGGGAUGUGGU | 56.7 nM | 67.7 nM | – | –
CUGAGGUCAGGAUAUGCAUGGCGGGACUUGCGUCGUGGCGUGGAGAAGGGACAUGAGGAUCACCCAUGUGGAGA | 83 nM | 81.1 nM | – | –
GUCGAGUGAGGAUAUUGAAUCGGUGGCAGACCACACGAGCUCGAGAAGGCACAUGAGGAUCACCCAUGUGGGUC | 28.1 nM | 41.6 nM | – | –
GUACAGUAGUGAGGAUAUACGAGAUCGAUAGAUCGGCGAUCCAUAUAUACAUGAGGAUCACCCAUGUAGAAGGCACUUCUGUAC | 7.7 nM | 104 nM | – | –
GCACUGGCAGGAUAUACAUGAGGAUCACCCAUGUGACCCUUGAUGUACUCGCGUACACGUAGAAGGGCCUGUGC | 120 nM | 571 nM | – | –
AAAAAACAUGAGGAUCACCCAUGUCUUUUGACAUGAGGAUAUGUACAGACUUCGGUCUGUACAGAAGGCAUGUCUU | – | – | 41.4 nM | 17.1 nM
UGAUAGCACAGAGGAUAUGCGUAUAGUUAUCACUACAUGAGGAUCACCCAUGUAGAAGGCUGUGCUAUCUAAGUCGGAAACGAC | 5.85 nM | 6.11 nM | – | –
GGUGCAAUGUAGAAGGCAGAUCUGAUUCAGAUCUGAGGAUAUACAUGAGGAUCACCCAUGUUAUGCACCAGCACGAGAGUGCAA | 6.57 nM | 12.6 nM | – | –
UGAUAGGACAGAGGAUAUGCCGAUAGGAUCUAUUAUCGAAGAAUCCUCACAUGAGGAUCACCCAUGUAGAAGGCUGUCCUAUCU | 9.32 nM | 36.6 nM | – | –
GCAAUAGCAUGAGGAUAUGCUGGAGUUUAGACAGUAGAAGGCAUGUCAUAAGACAUGAGGAUCACCCAUGUAGUUACAAUGGCA | – | – | 18.4 nM | 13.6 nM

Sequence | apparent Kd [1] | apparent Kd [2] | apparent Kd [3] | apparent Kd [4]
AUGCUUCACACAGGAUAUACAUGAGGAUCACCCAUGUGUCCUAAGUAGCUGACACGAGCUACGCGGUAGAAGGGUGUGAAGCAU | 21.6 nM | 154 nM | – | –
CACGGACAUGAGGAUCACCCAUGUGAGGAUAUGCUCUACGAACGUUUUCCCACGAGAAGCAGAAGGCACAUUUC | 78.2 nM | 135 nM | – | –
AUCUGGUCCUUACGCCCACAUGAGGAUCACCCAUGUCAGGCACAGGAUAUCCCGGGAGCUUUGGUGGAGAAGGGUGCCCUUGGG | 55.6 nM | 100 nM | – | –
AGUGUCAUCGAGAAGGCCUCAACAUGAGGAUCACCCAUGUUGCAAAAUGGGAGGAUAUCGCAAAAACAGCUACGUUUCGUAGCA | – | – | 45.4 nM | 7.43 nM
GGAAAGUGAGGAUAUGCAUAACAAAUACAAAGAGAAACAAAGCAGAAGGCACAUGAGGAUCACCCAUGUAAACA | 24.9 nM | 25 nM | – | –
AAAGUAGGAGGAUAUACAUAGAUACAGAUACAUGUAGACGUACAUGAGGAUCACCCAUGUAGAAGGCCUAUGUA | 65.9 nM | 212 nM | – | –
UCCGACCUAGGAUAUACCUGGGCCGCCUCGUGUUAUCACCUACAUGAGGAUCACCCAUGUAGAAGGAGGACGGU | 46.7 nM | 64.1 nM | – | –
AAUGUCUGAGGAUAUCGUUUUUUGUACAUGAGGAUCACCCAUGUUUUAUUUUGUAUAUUACGAGAAGGCAGUGGAA | 24.1 nM | 18.5 nM | – | –
GACUGACGAGGAUAUACAUGAGGAUCACCCAUGUAAGAUCAGCGACGAUAGUCGCAAUGUAGAAGGCGUCAGUC | 29.8 nM | 293 nM | – | –
GGUACUCAAAGAGUACCAAUACGUACAUGAGGAUCACCCAUGUAGGAUAUGCUACUCAAAGAGUAGCAGAAGGACAUGUGCCUA | 12.7 nM | 31 nM | – | –
CUGAUGUCAGGAUAUCAGAAAAGGUGCAAGGACGCACCAAAUGAGAAGGGACAUGAGGAUCACCCAUGUAAAAC | 25 nM | 122 nM | – | –
UUUACGAAAGUCGAACGAUGUAGCAGAAGGACAUGAGGAUCACCCAUGUCAGCUGUAACAGCCAUGUAGGAUAUGCUACAUUUU | 5.37 nM | 6.12 nM | – | –
UUAUUAUAUGUAGGAUAUGCAUAUUAUUAUUAUGCAGAAGGACAUGAGGAUCACCCAUGUAUAUUAUUAUUAUAUAUUAUGUAU | 36.3 nM | 61 nM | – | –
AAGGUACAUGAGGAUCACCCAUGUGGGUCGAACGCAGGAUAUCGCCGUUGGCCCUGGCGGCGAGAAGGGUGCCGAA | – | – | 189 nM | 175 nM
AUAUACGUUGAGGAUAUGCGAAUAAGUAUAGUUGCAGAAGGCGACACAUGAGGAUCACCCAUGUUCAUGGACAC | 28.2 nM | 44.6 nM | – | –
GUGUACAGAGGAUAUACGGGAGCAUGGAAACAUGCAACCUCACAUGAGGAUCACCCAUGUAGAAGGCUGUACAC | 162 nM | 243 nM | – | –
AAUUGGAUCCAGAAGGCAUGGACGACCCGUCAAAUUAACAUGAGGAUCACCCAUGUCAAAAGACAUGAGGAUAUGGAUCCUAAA | – | – | 869 nM | 28.4 nM
AUAAUUUUAUAAUUCUUUUUAUUCAGAAGGCAUAACAUGAGGAUCACCCAUGUAAAUUAAUGUUAUGAGGAUAUGAUUUGGUUA | 22.5 nM | 118 nM | – | –
